Reference: ChEMBL document CHEMBL1147022, “Studies on synthesis and evaluation of quantitative structure-activity relationship of 10-methyl-6-oxo-5-arylazo-6,7-dihydro-5H-[1,3]azaphospholo[1,5-d][1,4]benzodiazepin-2-phospha-3-ethoxycarbonyl-1-phosphorus dichlorides” (2006)

Tests used:
Format in all cases: functional
Set-up in all cases: unit not given here
Candida albicans = assay: Antifungal activity against Candida albicans ATCC 10231
How it was run: (§1)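 Fungal MIC by standard 2-fold serial dilution in Sabouraud dextrose agar, using compounds diluted from 1 mg/mL DMSO stocks. Plates receive about 10⁶ CFU/mL fungal suspension made from broth cultures, in triplicate, and are kept at 37 °C for 48–72 h. Clotrimazole is the reference drug.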

Aspergillus niger = assay: Antifungal activity against Aspergillus niger ATCC 16404; how it was run: as §1
Escherichia coli = assay: Antibacterial activity against Escherichia coli ATCC 445
How it was run: (§2)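 Agar 2-fold serial dilution MIC on nutrient agar. Test compounds come from 1 mg/mL DMSO stocks. Inoculum is about 10⁷ CFU/mL bacterial suspension prepared from broth cultures. Plates are run in triplicate and incubated at 37 °C for 16–47 h. Ampicillin trihydrate is the reference drug, tested under the same conditions.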

Bacillus subtilis = assay: Antibacterial activity against Bacillus subtilis ATCC 6633; how it was run: as §2

| SMILES | -Log MIC (Candida albicans) | -Log MIC (Aspergillus niger) | -Log MIC (Escherichia coli) | -Log MIC (Bacillus subtilis) |
| --- | --- | --- | --- | --- |
| CCOC(=O)c1pc(P(Cl)Cl)c2n1[C@@H](N=Nc1ccc(OC)cc1)C(=O)Nc1ccc(C)cc1-2 (stereo partly drawn) | 4.24 | 4.39 | 4.26 | 4.29 |
| CCOC(=O)c1pc(P(Cl)Cl)c2n1[C@@H](N=Nc1cccc(OCC)c1)C(=O)Nc1ccc(C)cc1-2 (stereo partly drawn) | 4.78 | 4.89 | 5.04 | 4.96 |
| CCOC(=O)c1pc(P(Cl)Cl)c2n1[C@@H](N=Nc1ccc([N+](=O)[O-])cc1)C(=O)Nc1ccc(C)cc1-2 (stereo partly drawn) | 4.32 | 4.45 | 4.61 | 4.52 |
| CCOC(=O)c1pc(P(Cl)Cl)c2n1[C@@H](N=Nc1ccc(C)cc1)C(=O)Nc1ccc(C)cc1-2 (stereo partly drawn) | 4.09 | 4.22 | 4.17 | 4.22 |
| CCOC(=O)c1pc(P(Cl)Cl)c2n1[C@@H](N=Nc1cccc(O)c1)C(=O)Nc1ccc(C)cc1-2 (stereo partly drawn) | 4.11 | 4.25 | 4.2 | 4.22 |
| CCOC(=O)c1pc(P(Cl)Cl)c2n1[C@@H](N=Nc1ccc(O)cc1)C(=O)Nc1ccc(C)cc1-2 (stereo partly drawn) | 4.06 | 4.18 | 4.11 | 4.17 |
| CCOC(=O)c1pc(P(Cl)Cl)c2n1[C@@H](N=Nc1cccc([N+](=O)[O-])c1)C(=O)Nc1ccc(C)cc1-2 (stereo partly drawn) | 4.5 | 4.56 |  | 4.55 |
| CCOC(=O)c1pc(P(Cl)Cl)c2n1[C@@H](N=Nc1ccc(OCC)cc1)C(=O)Nc1ccc(C)cc1-2 (stereo partly drawn) | 4.59 | 4.74 | 4.74 | 4.83 |
| CCOC(=O)c1pc(P(Cl)Cl)c2n1[C@@H](N=Nc1ccc(Cl)cc1)C(=O)Nc1ccc(C)cc1-2 (stereo partly drawn) | 4.36 | 4.51 | 4.39 | 4.41 |
| CCOC(=O)c1pc(P(Cl)Cl)c2n1[C@@H](N=Nc1cccc(C(=O)O)c1)C(=O)Nc1ccc(C)cc1-2 (stereo partly drawn) | 4.32 | 4.48 | 4.36 | 4.37 |
| CCOC(=O)c1pc(P(Cl)Cl)c2n1[C@@H](N=Nc1cccc(C)c1)C(=O)Nc1ccc(C)cc1-2 (stereo partly drawn) | 4.17 | 4.31 | 4.22 | 4.25 |
| CCOC(=O)c1pc(P(Cl)Cl)c2n1[C@@H](N=Nc1cccc(CC)c1)C(=O)Nc1ccc(C)cc1-2 (stereo partly drawn) | 4.61 | 4.82 | 4.88 | 4.68 |
| CCOC(=O)c1pc(P(Cl)Cl)c2n1[C@@H](N=Nc1cccc(OC)c1)C(=O)Nc1ccc(C)cc1-2 (stereo partly drawn) | 4.39 | 4.56 | 4.3 | 4.28 |
| CCOC(=O)c1pc(P(Cl)Cl)c2n1[C@@H](N=Nc1ccc(CC)cc1)C(=O)Nc1ccc(C)cc1-2 (stereo partly drawn) | 4.52 | 4.64 | 4.58 | 4.64 |
| CCOC(=O)c1pc(P(Cl)Cl)c2n1[C@@H](N=Nc1cccc(Cl)c1)C(=O)Nc1ccc(C)cc1-2 (stereo partly drawn) | 4.47 | 4.68 | 4.54 | 4.46 |
| CCOC(=O)c1pc(P(Cl)Cl)c2n1[C@@H](N=Nc1ccccc1)C(=O)Nc1ccc(C)cc1-2 (stereo partly drawn) | 4.1 | 4.12 | 4.05 | 4.05 |
